Assay results reported in paper PMC11780632 (Bioinformatics and Biology Insights, 2025).
In brackets after ≈: the same amount, converted by molar mass.

Tests used:
P. aeruginosa ATCC 27853 = test: MIC and MBC, micro-broth dilution; assay type: cell-based; conditions: Pseudomonas aeruginosa, ATCC27853, 24 h
How it was run: (§1)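 Strains were grown aerobically for 24 h at 37°C. Two-fold serial dilutions of test peptide were made in 96-well plates, and an equal volume of bacterial suspension at 1 × 10⁶ CFU/mL was added. Plates were incubated for 24 h at 37°C, with gentamicin as control. MIC was taken as the lowest concentration preventing growth.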

A. baumannii ATCC 19606 = test: MIC and MBC, micro-broth dilution; assay type: cell-based; conditions: Acinetobacter baumannii, ATCC19606, 24 h
How it was run: as §1

S. aureus ATCC 25923 [1] = test: MIC and MBC, micro-broth dilution; assay type: cell-based; conditions: Staphylococcus aureus, ATCC25923, 24 h
How it was run: as §1

S. aureus ATCC 25923 [2] = test: Radial diffusion assay; assay type: cell-based, Staphylococcus aureus; conditions: RDA, Mueller-Hinton agar, 1 × 10^6 CFU/mL, 24 hours at 37°C, done 3 times
E. coli ATCC 25922 = test: MIC and MBC, micro-broth dilution; assay type: cell-based; conditions: Escherichia coli, ATCC25922, 24 h
How it was run: as §1

- MIC (P. aeruginosa ATCC 27853): 4000 µM (≈ 1910 µg/mL)
- MIC (A. baumannii ATCC 19606): 8000 µM (≈ 3820 µg/mL)
- MIC (S. aureus ATCC 25923 [1]): 2000 µM (≈ 955 µg/mL)
- MIC (E. coli ATCC 25922): 1000 µM (≈ 478 µg/mL)
Structure (SMILES): CNC(C)C1CCC(N)C(OC2C(N)CC(N)C(OC3OCC(C)(O)C(NC)C3O)C2O)O1 (centres unmarked) [Gentamicin, gentamicin]
- diameter of the inhibition zone (S. aureus ATCC 25923 [2]): 26 mm
